In the library only some 1.9% were active in any assay of this set; here they are far more common.
CHRM5 PAM: human M5 muscarinic receptor positive allosteric modulators, primary screen, CHO-K1 cells, Fluo-8 calcium fluorescence; Muscarinic acetylcholine receptor M5 (Homo sapiens), P08912; AID 624038, 2012; activation, % at 3 µM; 360,000 tested, 0.3% active; CHO-K1 hM5, ACh EC20 PAM; 0% = ACh EC20, 100% = ACh EC100;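 active means activation above the run cutoff, the mean activation of all test compounds plus 3 SD, cut at about 18% in these data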
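system = human M5 receptor in CHO-K1 cells | compound = one concentration, 3 µM final (nominal) | schedule = Post-acetylcholine fluorescence recording 140 s | signal = Fluo-8 calcium dye fluorescence, kinetic read | benchmarks = low control EC20 acetylcholine (0%), high control EC100 acetylcholine (100%) | repeats = singlicate, one well per test compound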
CHRM5 antagonist: human M5 muscarinic receptor antagonists, primary screen, CHO cells, Fluo-8 calcium fluorescence. 360,000 tested, 0.59% active. CHO-hM5 cells, ACh EC80. inhibition, % at 3 µM. Muscarinic acetylcholine receptor M5 (Homo sapiens), P08912;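 active means inhibition above a per-plate cutoff, the mean of that plate's test compounds plus 3 SD, cut at about 27% in these data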;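 further: 0% = acetylcholine EC80 with DMSO and 100% = DMSO without agonist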
M4 ag: human M4 muscarinic receptor agonists, primary screen, CHO-K1 cells, Fluo-8 calcium fluorescence; CHO-K1 hM4/Gqi5; vehicle 0%, full acetylcholine response 100%; activation, % at 3 µM; 360,000 tested, 0.14% active; AID 624127, 2012;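 active means activation above the run mean over all test wells plus 3 SD, cut at about 32% in these data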;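 further: peak over basal fluorescence ratio per well then scaled between controls; 0% = DMSO wells and 100% = acetylcholine at EC100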
Target sequence (P08173 whole entry, looked up): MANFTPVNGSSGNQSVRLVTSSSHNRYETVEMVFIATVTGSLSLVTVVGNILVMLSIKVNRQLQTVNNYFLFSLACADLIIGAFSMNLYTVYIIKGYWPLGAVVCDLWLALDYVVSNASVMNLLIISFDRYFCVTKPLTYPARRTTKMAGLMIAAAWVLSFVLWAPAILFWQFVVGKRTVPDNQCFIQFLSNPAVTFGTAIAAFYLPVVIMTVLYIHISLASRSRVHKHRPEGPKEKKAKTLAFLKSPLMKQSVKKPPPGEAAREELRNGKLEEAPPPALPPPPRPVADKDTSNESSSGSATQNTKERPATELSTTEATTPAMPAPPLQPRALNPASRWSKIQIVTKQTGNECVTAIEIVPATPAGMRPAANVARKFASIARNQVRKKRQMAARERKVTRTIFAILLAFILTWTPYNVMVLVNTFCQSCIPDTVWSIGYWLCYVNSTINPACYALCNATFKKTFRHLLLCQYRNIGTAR
CHRM4 antagonist: human M4 muscarinic receptor antagonists, primary screen, CHO cells, Fluo-8 calcium fluorescence; AID 624125, 2012; 360,000 tested, 0.73% active; CHO-hM4 cells, ACh EC80; Muscarinic acetylcholine receptor M4 (Homo sapiens), P08173; inhibition, % at 3 µM;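 active means inhibition above its plate's cutoff, the mean inhibition of sample wells plus 3 SD, cut at about 27% in these data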;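 further: 0% = acetylcholine EC80 with DMSO and 100% = DMSO without agonist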
CHRM4 PAM: human M4 muscarinic receptor positive allosteric modulators, primary screen, CHO-K1 cells, Fluo-8 calcium fluorescence | Muscarinic acetylcholine receptor M4 (Homo sapiens), P08173 | CHO-K1 hM4/Gqi5, ACh EC20; 0% = ACh EC20, 100% = maximal ACh | activation, % at 3 µM | 360,000 tested, 0.4% active;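 active means activation above its plate's cutoff, the mean activation of sample wells plus 3 SD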
M5 ag: human M5 muscarinic receptor agonists, primary screen, CHO-K1 cells, Fluo-8 calcium fluorescence. Muscarinic acetylcholine receptor M5 (Homo sapiens), P08912. CHO-K1 hM5 cells; 0% DMSO wells, 100% maximal acetylcholine response. activation, % at 3 µM. 360,000 tested, 0.19% active;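 active means activation above the run's mean over test compounds plus 3 SD, cut at about 23% in these data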;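 further: signal is peak over basal fluorescence ratio across the kinetic read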
* marks the source's active call; other numbers are inactive results.

SMILES	CHRM5 PAM	CHRM5 antagonist	M4 ag	CHRM4 antagonist	CHRM4 PAM	M5 ag
Cc1ccc(S(=O)(=O)NNC(=O)C2CCN(Cc3ccccc3)CC2)cc1	-18	53*	1	41*	-30	-5
NCC1CCC(C(=O)Oc2ccc(CCC(=O)O)cc2)CC1 (stereo not drawn)	-8	-2	3	-8	-1	24*
CN(C)CC/C=C1\c2ccccc2COc2ccccc21	-18	98*	2	67*	-18	-1
Cc1c(C(=O)NC2CCS(=O)(=O)C2)oc2ccccc12 (stereo not drawn)	-4	27*	0	1	-8	-3
CC1CCC(NC(=O)C2CCC(CNS(=O)(=O)c3cccc4cccnc34)CC2)CC1 (stereo not drawn)	-4	13	2	-2	-4	-3
CCC1CCCCN1CCCNS(=O)(=O)c1ccc2c(c1)oc(=O)n2C (stereo not drawn)	-3	14	0	-1	-5	-3
Cc1cc(/C=C2/SC(=S)N(c3ccc([N+](=O)[O-])cc3)C2=O)c(C)n1-c1cccnc1	-14	26	13	5	-5	4
CCOc1ccc(C(=O)Nc2cc(-c3nc4ccccc4[nH]3)ccc2C)cc1[N+](=O)[O-]	-2	0	6	-1	7	-4
CC1=NN(C(N)=S)C(=O)C1N=Nc1ccc(C)c(Br)c1 (stereo not drawn)	2	3	1	-4	3	1
O=C(NC1CCCCC1)C(c1ccccc1)N1CCCC1 (stereo not drawn)	-29	12	0	46*	-17	-13
COc1cccc(Nc2nnc(SCC(=O)Nc3sccc3C(N)=O)s2)c1	-24	9	19	29*	-45	3
COc1ccc2[nH]cc(/C=N/NS(=O)(=O)c3ccc(C)cc3)c2c1	-3	3	7	28*	7	1
Nc1nonc1NN=C1CCCCC1	21*	-16	1	-11	9	3
Cc1cccc(NC(=O)CSCC(=O)NNC(=O)c2ccoc2C)c1	-5	-3	1	0	23*	-3
Cc1nc2nc(SCC(=O)NCCCN3CCCC(C)C3)nn2c(C)c1Cc1ccccc1Cl (stereo not drawn)	-17	20	0	31*	-12	-10
O=C(Nc1cccc(Cl)c1)Nc1cccc(Cl)c1	-23	23	16	3	-2	-1
CCN1CCN(C(=O)c2cc(COc3ccc4ncccc4c3)on2)CC1	-13	5	12	8	0	8
CCOc1ccc(NC(=O)C2CCCN(c3nc(C)cc(C)n3)C2)cc1 (stereo not drawn)	-1	10	0	-15	5	-3
NC(=O)CC(NC(=O)c1ccc(Br)cc1)c1ccc(N2CCCCCC2)c([N+](=O)[O-])c1 (stereo not drawn)	-2	11	0	5	14	-1
CN(Cc1ccccc1)C(=O)c1ccc(NC(=O)c2ccccc2)cc1	-9	5	2	4	-4	-1
O=C(C1CCN(C2CCN(Cc3ccsc3)CC2)CC1)N1CCOCC1	-2	0	1	0	-2	-4
CC(=O)c1ccc(S(=O)(=O)N2CCN(C(=O)c3ccc(COc4ccccc4)o3)CC2)cc1	-21	7	21	4	-6	3
COc1ccc(CNC(=O)CSC(=S)N2CCCC2)cc1	-4	3	-1	-9	13	-3
COCCCNc1nc2ccccc2nc1NS(=O)(=O)c1cccc(Cl)c1	5	-8	1	-7	0	-2
O=C(C1CCCO1)N1CCC(O)(c2ccccc2)CC1 (stereo not drawn)	3	-4	1	4	20*	2
SMILES	CHRM5 PAM	CHRM5 antagonist	M4 ag	CHRM4 antagonist	CHRM4 PAM	M5 ag
C#CCOCCOCCOCCNc1nc(N2CCN(C(=O)CCCCCCCCCCNC(=O)[C@H]([C@@H](C)CC)n3cc(CCCCCN)nn3)CC2)nc(N2CCN(C(=O)CCCCCCCCCCNC(=O)[C@H]([C@@H](C)CC)n3cc(CCCCN=C(N)N)nn3)CC2)n1	-10	12	-1	14	-10	-2
CN1CCC(Oc2ccccc2Sc2ccccc2)CC1	-19	78*	10	74*	-43	-6
CCN1C(=NCCCCO)N[C@@H](c2cccc(F)c2)C(C(=O)OC)=C1C	5	-1	0	-11	23*	-6
CC1(c2ccc(OC(F)F)cc2)NC(=O)N(CC(=O)NC2CCCCC2)C1=O (stereo not drawn)	-7	8	7	-8	17	5
CN(C)CCN1C(=O)C(=O)/C(=C(/O)c2ccc(F)cc2)C1c1ccccc1F (stereo not drawn)	-7	29*	-1	14	-16	-3
CCOc1cc(CNCCSc2nnnn2C)cc(Br)c1OCc1ccc(F)cc1	-21	25	22	28*	-14	-1
Cc1ccc(C2=NNC(C(O)C(O)C(O)CO)S2)cc1 (stereo not drawn)	30*	9	0	3	-3	-1
CCOC(=O)CS(=O)(=O)c1nc(-c2ccccc2)cc(C(F)(F)F)n1	9	15	2	38*	-8	-11
CCC(C)(C(=O)Nc1ccc(OC)cc1)N(C)C(=O)Cn1nnnc1N (stereo not drawn)	19*	-3	2	-25	9	1
CC(C)c1cc(Cn2c3ccccc3c(=O)n2C(C)Cn2cc(CCc3ccccc3)nn2)on1 (stereo not drawn)	3	-1	3	-1	-4	1
CCN(CC)c1ccc(C=C2C(=O)OC(c3ccccc3)OC2=O)cc1 (stereo not drawn)	-8	12	2	-1	8	-2
N#CCC1(O)C(=O)N(Cc2ccccc2)c2ccccc21 (stereo not drawn)	2	-4	1	1	3	-1
O=C(CCNS(=O)(=O)c1ccccc1)N1CCCCCC1	6	-8	1	-4	28*	-2
CC(=O)SCC[N+](C)(C)C	-20	20	1	-1	-5	63*
CCOc1nc(-c2ccccc2)ccc1-c1noc(COC)n1	18*	-12	-1	-3	17	-7
COCc1cc(C)n(CC(=O)Nc2ccc3c(c2)OCO3)c(=O)c1C#N	-4	-2	3	-33	10	-2
Cc1ccccc1Nc1c(-c2ccc(N3CCOCC3)cc2)nc2cnccn12	4	1	0	0	7	1
